Assay outcomes (PubChem)
PP1 inh = PP1-alpha phosphatase inhibitors, primary screen, counter-screen for PP5 inhibitor project, biochemical, fluorescence, OMFP substrate, single point; Serine/threonine-protein phosphatase PP1-alpha catalytic subunit (Homo sapiens), P62136; purified PP1alpha; inhibition, % at 6.7 µM; 320,000 tested, 0.9% active;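 active means inhibition above the mean inhibition of all tested compounds plus 3 SD, computed separately for each screening campaign, cut at about 15% in these data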
Target sequence (P62136 whole entry, looked up): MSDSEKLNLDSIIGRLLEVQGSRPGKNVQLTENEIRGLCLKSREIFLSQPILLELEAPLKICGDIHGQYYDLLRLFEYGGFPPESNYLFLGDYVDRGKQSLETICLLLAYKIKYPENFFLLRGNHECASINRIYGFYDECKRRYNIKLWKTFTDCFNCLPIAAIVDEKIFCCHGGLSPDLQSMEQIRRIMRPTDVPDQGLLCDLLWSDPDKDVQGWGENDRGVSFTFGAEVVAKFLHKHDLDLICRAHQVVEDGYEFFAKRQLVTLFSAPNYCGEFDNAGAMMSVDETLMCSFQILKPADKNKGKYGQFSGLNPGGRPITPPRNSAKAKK
PP5 inh = PP5 phosphatase inhibitors, primary screen, biochemical, fluorescence. purified PP5c, OMFP substrate fluorescence. AID 1987, 2009. 320,000 tested, 0.18% active. inhibition, % at 6.7 µM;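 active means inhibition above the campaign's mean inhibition across all tested compounds plus 3 SD, cut at about 9.5% in these data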
PKD1 kinase inh = inhibitors of human PKD1 kinase, biochemical, fluorescence polarization. PKD1 kinase fluorescence polarization assay. inhibition, % (test concentration not listed). 200,000 tested, 0.056% active. AID 797, 2007; in the data active means inhibition above about 50%
p97 ATPase inh = inhibitors of human p97 ATPase, primary screen, biochemical; Transitional endoplasmic reticulum ATPase (Homo sapiens), P55072; recombinant p97 ATPase, Kinase-Glo ATP luminescence, 3 h; inhibition, % at 8 µM; 220,000 tested, 0.42% active; AID 1481, 2009; in the data active means inhibition above about 15%
Hsp70 activator = Hsp70 transcriptional activators, primary screen, cell-based, HeLa, Hsp70 promoter luciferase, luminescence, 10 µM; 200,000 tested, 0.04% active; AID 1203, 2008; HeLa Hsp70 promoter luciferase reporter; scaled: vehicle 0, proteasome-inhibitor control 100%; activation, % at 10 µM;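 active means activation above the mean across all tested compounds plus 3 SD, cutoff set per campaign, cut at about 5.5% in these data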
RBBP9 inhibitor = human RBBP9 inhibitors, primary screen, biochemical, fluorescence polarization, FP-Rh probe, HTS. Serine hydrolase RBBP9 (Homo sapiens), O75884. recombinant RBBP9. inhibition, % at 7.94 µM. 220,000 tested, 0.2% active. AID 1515, 2009;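 active means inhibition above the campaign mean of all tested compounds plus 3 SD, cut at about 14% in these data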
Target sequence (O75884 whole entry, looked up): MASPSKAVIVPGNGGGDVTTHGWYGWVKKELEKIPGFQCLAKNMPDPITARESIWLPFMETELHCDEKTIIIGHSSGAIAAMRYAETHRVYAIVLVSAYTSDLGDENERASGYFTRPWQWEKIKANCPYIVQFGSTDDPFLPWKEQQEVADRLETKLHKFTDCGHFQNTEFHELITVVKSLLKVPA
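Controls: DMSO-treated enzyme wells and wells lacking RBBP9 | Material: RBBP9 protein | Technique: Fluorescence polarization | Replication: Single well per compound, no replicates | Buffer or medium: Tris-NaCl-Pluronic buffer, pH 8.0 | Timing: 30 min compound preincubation, 45 min probe labeling, 25 °C | Read-out basis: Percent inhibition from mP, scaled between DMSO and no-protein wells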
p97 confirm = p97 ATPase inhibitors, retest, confirmation, biochemical. shares compounds with p97 ATPase inh. recombinant p97 ATPase, Kinase-Glo ATP luminescence. inhibition, % at 8 µM. 760 tested, 44% active. AID 1517, 2009;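 active means percent inhibition of p97 ATPase above a set limit, the primary screen's mean plus 3 SD, cut at about 15% in these data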
RBBP9 inh conf = human RBBP9 inhibitors, retest, confirmation, biochemical, fluorescence polarization, FP-Rh probe, triplicate; shares compounds with RBBP9 inhibitor; recombinant RBBP9; inhibition, % at 7.94 µM; 410 tested, 36% active;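 active means inhibition above the hit cutoff derived for the primary screen, cut at about 15% in these data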
PP5 conf = PP5 phosphatase inhibitors, confirmation, biochemical, fluorescence, human. shares compounds with PP5 inh. Purified PP5, fluorogenic phosphatase substrate. inhibition, % at 6.7 µM. 460 tested, 22% active; in the data active means inhibition above about 9.5%
PP1 counter 3x = PP1 phosphatase inhibitors, counter-screen for PP5 inhibitor project, biochemical, fluorescence, triplicate; shares compounds with PP5 inh; PP1 enzyme, fluorescent phosphatase substrate; inhibition, % at 6.7 µM; 460 tested, 4% active; in the data active means inhibition above about 16%
PP1 inh confirm = PP1 phosphatase inhibitors, confirmation, biochemical, fluorescence, OMFP substrate, triplicate | shares compounds with PP1 inh | purified PP1alpha | inhibition, % at 6.7 µM | 1,900 tested, 52% active;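 active means mean PP1 inhibition above a set limit taken from the earlier primary screen, cut at about 15% in these data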
PP5 inh counter = PP5 phosphatase inhibition by PP1 hits, confirmation, counter-screen for PP1 inhibitor project, biochemical, fluorescence, triplicate | shares compounds with PP1 inh | purified PP5c, OMFP fluorescence | inhibition, % at 6.7 µM | 1,900 tested, 4% active | AID 2360, 2010;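 active means mean PP5 inhibition over triplicate wells above about 9.5% taken from the earlier PP1 screen, limit read from the data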
Numbers stand for hits; - = inactive; . = no result given. Compounds with a hit are over-represented: about 1.5% of the library has one in this group of screens.

SMILES	PP1 inh	PP5 inh	PKD1 kinase inh	p97 ATPase inh	Hsp70 activator	RBBP9 inhibitor	p97 confirm	RBBP9 inh conf	others
CC(OC(=O)c1ccco1)C(=O)Nc1ccc(C(F)(F)F)cc1 (stereo unspecified)	-	-	.	.	.	.	.	.
O=C1N(c2ccccc2C(F)(F)F)O[C@]1(c1ccccc1)C1CCCCC1	-	-	.	.	.	.	.	.
CNC(=O)CSc1nc2cccnc2n1C1CCCCC1	-	-	.	.	.	.	.	.
COc1cc(CN2CCN(c3ccccc3F)CC2)cc(OC)c1O	-	-	-	-	-	15.1	.	-
COc1cc2c(cc1OC)C(C)N(C(=O)c1cccs1)CC2 (stereo unspecified)	-	-	-	16	-	-	21	.
O=C1NN(c2ccc(Cl)c(Cl)c2)C(=O)/C1=C/c1cccc(OC(=O)c2cccs2)c1	27	-	-	19	-	-	-	.	PP1 inh confirm=23;PP5 inh counter=-
CCOc1ccc(NC(=O)NC(=O)N(C(C)C)S(C)(=O)=O)cc1	-	-	-	-	-	-	.	.
CCc1cc(/C(Cc2ccc3ccccc3n2)=N\O)c(O)cc1O	-	-	-	-	-	46	.	50
Nc1ncnc2oc(-c3ccco3)c(-c3ccco3)c12	25	-	-	17	-	-	-	.	PP1 inh confirm=16;PP5 inh counter=-
Oc1ccc(/C=N/Nc2ccnc3cc(Cl)ccc23)cc1O	-	-	.	33	.	25	41	97
O=c1cc(-c2ccc(O)c(-c3c(O)cc(O)c4c(=O)cc(-c5ccc(O)cc5)oc34)c2)oc2cc(O)cc(O)c12	31	-	-	41	-	-	64	.	PP1 inh confirm=21;PP5 inh counter=-
Cc1nc2ccccc2c(=O)n1/N=C/c1c(O)ccc2oc3c(c12)CCCC3	-	-	-	-	-	19.3	.	-
CCOc1ccc(N(CC(=O)NCCc2ccccc2)C(=O)c2csnn2)cc1	-	-	.	.	.	.	.	.
COC(=O)c1c(NC(=O)CN2C(=O)NC3(CCC(C(C)(C)C)CC3)C2=O)sc2c1CCCCC2 (stereo unspecified)	-	-	-	-	-	-	.	.
CCOC(=O)CC1C(=O)NCCN1C(=O)c1ccc(Cl)cc1Cl (stereo unspecified)	-	-	.	.	.	.	.	.
CC(=O)N(C1=C(Cl)C(=O)c2ccccc2C1=O)C1CCCCC1	-	-	.	-	.	55.0	.	89.0
C(=N\Nc1nc2ccccc2[nH]1)/c1cccc2cccnc12	18	-	.	20	.	-	-	.	PP1 inh confirm=-;PP5 inh counter=-
O=C1/C(=C/C=C/c2ccco2)SC(=S)N1NS(=O)(=O)c1ccccc1	21	-	.	16	.	-	-	.	PP1 inh confirm=-;PP5 inh counter=-
NS(=O)(=O)c1ccc(N/N=C/c2ccc(O)c(O)c2O)c([N+](=O)[O-])c1	.	.	.	48	.	64	50	84
Cc1nc(C(F)(F)F)ccc1C(=O)Nc1ccccc1F	-	-	.	-	.	-	.	.
COc1cccc(Oc2c(C)oc3c(CN4CCCC4)c(O)ccc3c2=O)c1	-	-	.	-	.	-	.	.
CC1CCCCN1c1nnc(NC(=O)c2cc(-c3ccc(Br)cc3)on2)s1 (stereo unspecified)	-	-	-	-	-	-	.	.
NC(N)=N/N=C/c1ccccc1	-	-	-	-	-	-	.	.
c1ccc(CNc2nc(NCc3ccccc3)c3ccccc3n2)cc1	34	-	.	44	.	-	41	.	PP1 inh confirm=23;PP5 inh counter=-
CCCCn1c(NC(=O)c2ccccc2Cl)c(C#N)c2nc3ccccc3nc21	-	12	-	29	-	-	40	.	PP5 conf=40;PP1 counter 3x=27
SMILES	PP1 inh	PP5 inh	PKD1 kinase inh	p97 ATPase inh	Hsp70 activator	RBBP9 inhibitor	p97 confirm	RBBP9 inh conf	others
Fc1ccc(Nc2nc(NCc3ccco3)c3ccccc3n2)cc1	20	-	.	27	.	-	34	.	PP1 inh confirm=-;PP5 inh counter=-
CC(=O)Nc1ccc2cc3ccc(NC(C)=O)cc3nc2c1	-	-	.	34	.	50	24	-
Cn1c2ccccc2c(=O)c2c(=O)n(Cc3ccco3)c(-c3ccc(Cl)cc3Cl)nc21	23	-	.	33	.	-	24	.	PP1 inh confirm=-;PP5 inh counter=-
CCOc1ccc(S(=O)(=O)Nc2ccc(S(=O)(=O)N3CCCCC3)cc2)cc1	-	-	-	-	-	15.0	.	-
O=S(=O)(O)c1ccc(N=Nc2ccccc2)cc1	-	-	.	-	.	-	.	.
Cc1ccc(C(=O)C2=C(O)C(=O)N(c3ncccn3)C2c2ccc(Cl)cc2)o1 (stereo unspecified)	-	-	-	-	-	-	.	.
O=C(NCc1ccc2c(c1)OCO2)C1CC(=O)N(c2ccc(F)cc2)C1 (stereo unspecified)	-	-	-	-	-	16.5	.	-
COC(=O)c1ccc(/C=N/Nc2nc(-c3ccccc3)cs2)cc1	-	-	-	-	-	-	.	.
C=CCn1c(SCC(=O)NC2CCCC2)nnc1-c1ccccn1	-	-	.	.	.	.	.	.
CC(=O)Nc1cccc(-c2cn3ccccc3n2)c1	-	-	-	-	-	-	.	.
CN(C)S(=O)(=O)c1cccc(NC(=S)N/N=C/c2ccc(O)c(O)c2O)c1	.	.	.	16	.	32	20	51
O=C(O)c1ccc(COc2ccccc2Cl)cc1	-	-	-	-	-	-	.	.
COc1cc(C(=O)NCCCn2ccnc2)cc(OC)c1OC	-	-	-	-	-	14.4	.	-
COc1ccc(S(=O)(=O)NCc2ccc(C(=O)NCCCN3CCCC(C)C3)cc2)cc1 (stereo unspecified)	-	-	.	.	.	.	.	.
COc1cc2c(C#N)c(N3CCCCC3)nc(N)c2c(N)n1	-	-	-	-	-	-	.	.
O=C1OC(=O)C2C1[C@@H]1CC[C@H]2O1 (stereo partly specified)	79	77	-	16	-	-	-	.	PP1 inh confirm=66;PP5 inh counter=69
NS(=O)(=O)c1ccc(N/N=C/c2ccc(O)cc2O)c([N+](=O)[O-])c1	-	-	.	-	.	-	.	.
Cc1[nH]c2ccccc2c1/C=N/NC(=O)c1cc(-c2ccccc2)n[nH]1	-	-	.	21	.	19	17	25
